The text below walks through data of PMC8958324 (iScience, 2022).

For assay [1], the target named is Rho F212W (Bos taurus, UniProt P02699, F212W). Briefly: Trp-based FRET assay, 11CR entry kinetics. In kind it is binding, bovine. The method in brief:
(§1)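 Mutant bovine opsin is expressed in HEK293F cells, regenerated with 5 μm 11CR overnight at 4°C, then 1D4-immunopurified in DDM and C9-peptide eluted. Receptor at 0.25–0.30 μm is diluted into 1% POPC/1% CHAPS bicelles, pH 6.0, stirred in a temperature-controlled cuvette, with 11CR at 0.5–30 μm final. Trp quenching (ex 295, em 330 nm) is fitted pseudo-first-order; k2 = kobs/[retinal]. Data are mean ± STD of ≥3 trials.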

Assay [2] addresses T1, Rho T94I (Bos taurus, UniProt P02699, T94I). Briefly: Trp-based FRET assay, 11CR entry kinetics. Type of assay: binding, bovine. The procedure, abridged: as §1
Assay [3] deals with T2, Rho I189P (Bos taurus, UniProt P02699, I189P). Briefly: Trp-based FRET assay, 11CR entry kinetics. The following applies: I189P vs I189, TM5 single vs TM5/I189P double mutants, kon Trp. Type of assay: binding, bovine. The procedure, abridged:
as §1

In assay [4] the target is S144-Alexa488 Rho F208W (Bos taurus, UniProt P02699, F208W/S144F). Briefly: Alexa488-based FRET assay, 11CR entry kinetics. The following applies: F208W vs wt; Eyring plot. In kind it is binding, bovine. The procedure, abridged: (§2)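 Bovine opsin bearing S144azF is expressed in HEK293F cells with 1 mm azF for 96 h and regenerated with 11CR. It is purified by 1D4 immunopurification in DDM and labelled on resin with 50 μm Alexa488-DIBO for 18 h at 25°C. Labelled receptor (5–50 nm) sits in 1% POPC/1% CHAPS bicelles, pH 6.0, with 0.5–30 μm 11CR. Fluorescence (ex 488, em 520 nm) decay gives kobs; kon = kobs/[retinal], measured across temperatures for Eyring plots; mean ± STD.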

Assay [5] addresses S144-Alexa488 Rho F212A (Bos taurus, UniProt P02699, F212A/S144F). As to the kind of experiment: Alexa488-based FRET assay, 11CR entry kinetics. Type of assay: binding, bovine. The settings on record: F212A vs wt; Eyring plot. The method in brief: as §2
Assay [6] has as its target Rho A269Y (Bos taurus, UniProt P02699, A269Y). Briefly: regeneration with 11CR. In kind it is binding, bovine. The following applies: 11CR 15 μM, over 48 h.
In assay [7] the target is Rho A269W (Bos taurus, UniProt P02699, A269W). As to the kind of experiment: regeneration with 11CR. In kind it is binding, bovine. The settings on record: expressed at very low level.
Assay [8] has as its system opsin. The settings on record: 11CR binding with opsin; ref Tian et al., 2017a; cited from earlier work.
The target in assay [9] is Rho F212A (Bos taurus, UniProt P02699, F212A). As to the kind of experiment: Trp-based FRET assay, ATR release kinetics. Type of assay: binding, bovine. The procedure, abridged: (§3)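 ATR release runs on HEK293F-expressed, 1D4-immunopurified mutant bovine rhodopsin at 0.25–0.30 μm in 1% POPC/1% CHAPS bicelles, pH 6.0. Release is followed as recovery of Trp fluorescence (ex 295, em 330 nm), the inverse of retinal-induced quenching, integrated for 2 s every 30 s. Traces are fitted to a single exponential to give koff, reported as mean ± STD of ≥3 trials.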

The target of assay [10] is Rho A269F (Bos taurus, UniProt P02699, A269F). Briefly: Trp-based FRET assay, ATR release kinetics. Type of assay: binding, bovine. The procedure, abridged: as §3
The target of assay [11] is T1, Rho T94I. As to the kind of experiment: Trp-based FRET assay, ATR release kinetics. Type of assay: binding, bovine. The method in brief:
as §3

The target of assay [12] is T2, Rho I189P. As to the kind of experiment: Trp-based FRET assay, ATR release kinetics. Type of assay: binding, bovine. The settings on record: I189P vs I189, TM5 single vs TM5/I189P double mutants, koff Trp. The method in brief:
as §3

`CC1=C(/C=C/C(C)=C/C=C/C(C)=C/C=O)C(C)(C)CCC1` [11CR, 11-cis-retinal]: the “11CR entry kinetics normalized to the wt Rho” value in assay [1] amounted to 0.043 ± 0.022. The “11CR entry kinetics (relative to wt)” value in assay [2] stood at 0.80 ± 0.04. The “reduction of activation free energy Δ‡Gon by I189P” value in assay [3] worked out at 1.6 ± 0.3 kcal/mol. Besides, the “increase of activation enthalpy (Δ‡H) of 11CR entry” value in assay [4] is 4.8 ± 3.1 kcal/mol. Moreover, the “reduction of activation enthalpy (Δ‡H) of 11CR entry” value in assay [5] amounted to 3.7 ± 1.6 kcal/mol. Moreover, the results for the “regeneration with 11CR” value in [6] and in assay [7] were “could not be regenerated” and “failed to regenerate”, respectively. Further, the “activation barrier Δ‡Gon” value in [8] is 13.5 kcal/mol.
On to `CC1=C(/C=C/C(C)=C/C=C/C(C)=C/C=O)C(C)(C)CCC1` [ATR, all-trans-retinal], for which the “ATR exit kinetics normalized to the wt Rho” value in assay [9] amounted to 2.82 ± 1.0; in assay [10], 0.91 ± 0.07. Further, in assay [11], the “ATR release kinetics (relative to wt)” value is recorded as 0.17 ± 0.02. Also, the “reduction of activation free energy Δ‡Goff by I189P” value in [12] worked out at 1.6 ± 0.8 kcal/mol.
